As a reminder, the inhibition is the change of the read-out against control, counted positive when it falls. The term IC50 denotes the point on the concentration scale where inhibition reaches its midpoint.

Assay [1] concerns the target T1, Kinase suppressor of Ras 2 (Homo sapiens) (UniProt Q6VAB6).
T1 sequence (whole entry): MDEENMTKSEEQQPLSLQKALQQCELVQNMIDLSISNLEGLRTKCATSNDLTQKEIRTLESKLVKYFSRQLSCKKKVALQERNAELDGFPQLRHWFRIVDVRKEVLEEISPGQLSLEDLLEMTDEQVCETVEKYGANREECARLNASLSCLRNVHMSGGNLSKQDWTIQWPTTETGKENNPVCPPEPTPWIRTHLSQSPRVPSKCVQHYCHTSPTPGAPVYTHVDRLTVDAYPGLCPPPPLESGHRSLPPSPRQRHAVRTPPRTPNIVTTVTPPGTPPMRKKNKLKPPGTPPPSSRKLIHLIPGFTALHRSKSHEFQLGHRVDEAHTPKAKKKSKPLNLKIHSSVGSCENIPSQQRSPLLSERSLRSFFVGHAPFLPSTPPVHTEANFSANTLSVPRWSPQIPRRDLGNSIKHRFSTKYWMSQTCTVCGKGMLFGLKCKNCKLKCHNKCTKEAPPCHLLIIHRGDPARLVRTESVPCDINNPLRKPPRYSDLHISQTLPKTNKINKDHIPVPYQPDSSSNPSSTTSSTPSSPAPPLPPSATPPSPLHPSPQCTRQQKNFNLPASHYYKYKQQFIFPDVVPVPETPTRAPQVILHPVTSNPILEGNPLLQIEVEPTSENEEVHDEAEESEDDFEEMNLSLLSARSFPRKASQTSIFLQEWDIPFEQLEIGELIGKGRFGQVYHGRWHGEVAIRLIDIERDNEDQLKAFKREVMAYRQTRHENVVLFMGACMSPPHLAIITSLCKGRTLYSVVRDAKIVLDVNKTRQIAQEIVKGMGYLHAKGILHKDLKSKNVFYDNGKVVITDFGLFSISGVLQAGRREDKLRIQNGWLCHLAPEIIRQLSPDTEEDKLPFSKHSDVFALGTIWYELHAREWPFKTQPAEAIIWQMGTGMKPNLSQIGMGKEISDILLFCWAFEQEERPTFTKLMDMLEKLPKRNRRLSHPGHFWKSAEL
Briefly: Inhibition of KSR2 ACT labeling site in human A-375 cells at 0.5 uM by KiNativ Profiling analysis relative to control. In kind it is cell-based.

The target of assay [2] is Mitogen-activated protein kinase 9 (Homo sapiens, UniProt P45984). Nature of the assay: Inhibition of JNK2 (unknown origin) Lys2 labeling site by KiNativ Profiling analysis.
Assay [3] deals with eIF-2-alpha kinase GCN2 (Homo sapiens) (UniProt Q9P2K8). Briefly: Inhibition of GCN2 domain2 Lys2 labeling site in human A-375 cells at 5 uM by KiNativ Profiling analysis relative to control. In kind it is cell-based.
Assay [4] concerns the target MAP/microtubule affinity-regulating kinase 3 (Homo sapiens) (UniProt P27448). Nature of the assay: Inhibition of MARK3 Lys1 labeling site in human A-375 cells at 5 uM by KiNativ Profiling analysis relative to control. Type of assay: cell-based.
Assay [5] addresses T2, Serine/threonine-protein kinase NLK (Homo sapiens) (UniProt Q9UBE8).
T2 sequence (whole entry): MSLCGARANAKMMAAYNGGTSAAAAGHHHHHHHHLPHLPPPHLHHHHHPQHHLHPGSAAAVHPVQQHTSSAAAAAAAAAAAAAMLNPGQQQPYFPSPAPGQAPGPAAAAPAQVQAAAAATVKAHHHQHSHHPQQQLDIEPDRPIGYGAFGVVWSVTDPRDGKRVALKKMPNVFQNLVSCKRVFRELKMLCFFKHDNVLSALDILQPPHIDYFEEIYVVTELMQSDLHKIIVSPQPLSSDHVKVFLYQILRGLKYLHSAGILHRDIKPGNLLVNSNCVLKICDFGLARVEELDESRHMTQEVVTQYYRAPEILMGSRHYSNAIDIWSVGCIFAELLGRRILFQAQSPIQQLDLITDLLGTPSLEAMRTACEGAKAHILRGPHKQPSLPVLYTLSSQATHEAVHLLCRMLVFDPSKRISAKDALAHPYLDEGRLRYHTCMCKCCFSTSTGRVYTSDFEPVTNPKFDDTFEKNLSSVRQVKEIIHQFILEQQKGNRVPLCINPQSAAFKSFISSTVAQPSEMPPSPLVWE
Briefly: Inhibition of NLK Lys2 labeling site in human A-375 cells at 5 uM by KiNativ Profiling analysis relative to control. Type of assay: cell-based.

The target of assay [6] is T3, Ephrin type-B receptor 2 (Homo sapiens) (UniProt P29323).
T3 sequence (whole entry): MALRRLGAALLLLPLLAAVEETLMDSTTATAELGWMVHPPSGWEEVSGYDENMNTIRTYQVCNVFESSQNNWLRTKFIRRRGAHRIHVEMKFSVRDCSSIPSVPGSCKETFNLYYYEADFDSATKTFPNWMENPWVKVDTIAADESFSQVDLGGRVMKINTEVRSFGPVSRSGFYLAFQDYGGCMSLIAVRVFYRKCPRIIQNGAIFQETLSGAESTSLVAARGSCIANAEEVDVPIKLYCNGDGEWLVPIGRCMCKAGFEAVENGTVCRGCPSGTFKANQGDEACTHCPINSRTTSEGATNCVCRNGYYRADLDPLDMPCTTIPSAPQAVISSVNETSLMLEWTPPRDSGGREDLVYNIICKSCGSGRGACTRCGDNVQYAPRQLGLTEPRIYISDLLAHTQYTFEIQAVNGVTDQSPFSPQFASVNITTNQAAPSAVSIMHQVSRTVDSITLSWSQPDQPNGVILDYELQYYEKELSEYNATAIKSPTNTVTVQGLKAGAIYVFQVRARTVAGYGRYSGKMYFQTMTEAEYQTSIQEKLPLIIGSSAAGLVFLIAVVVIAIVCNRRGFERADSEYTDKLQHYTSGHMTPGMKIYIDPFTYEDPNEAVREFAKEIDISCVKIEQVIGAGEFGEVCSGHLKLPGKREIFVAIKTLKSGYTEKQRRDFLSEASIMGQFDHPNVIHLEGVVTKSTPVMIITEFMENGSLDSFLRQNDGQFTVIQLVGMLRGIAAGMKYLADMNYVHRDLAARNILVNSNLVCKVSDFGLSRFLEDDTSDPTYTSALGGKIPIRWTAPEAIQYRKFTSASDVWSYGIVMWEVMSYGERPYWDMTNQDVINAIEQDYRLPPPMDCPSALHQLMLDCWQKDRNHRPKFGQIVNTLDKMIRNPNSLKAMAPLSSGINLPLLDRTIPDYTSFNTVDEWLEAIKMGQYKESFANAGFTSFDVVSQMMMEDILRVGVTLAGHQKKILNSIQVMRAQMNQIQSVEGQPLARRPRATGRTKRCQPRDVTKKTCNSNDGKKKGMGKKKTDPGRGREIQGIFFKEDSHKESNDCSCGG
Briefly: Inhibition of EphB2 ACT labeling site in human A-375 cells at 0.5 uM by KiNativ Profiling analysis relative to control. Type of assay: cell-based. The essentials: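 Live A375 melanoma cells were treated with compound at 0.5 or 5 μM, then lysed. Lysates were labeled with a lysine-reactive ATP or ADP-biotin probe. The read-out was protection of each kinase probe-labeling site from labeling, relative to control.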

Chain of MAP/microtubule affinity-regulating kinase 3 (Homo sapiens) (P27448 whole entry, looked up): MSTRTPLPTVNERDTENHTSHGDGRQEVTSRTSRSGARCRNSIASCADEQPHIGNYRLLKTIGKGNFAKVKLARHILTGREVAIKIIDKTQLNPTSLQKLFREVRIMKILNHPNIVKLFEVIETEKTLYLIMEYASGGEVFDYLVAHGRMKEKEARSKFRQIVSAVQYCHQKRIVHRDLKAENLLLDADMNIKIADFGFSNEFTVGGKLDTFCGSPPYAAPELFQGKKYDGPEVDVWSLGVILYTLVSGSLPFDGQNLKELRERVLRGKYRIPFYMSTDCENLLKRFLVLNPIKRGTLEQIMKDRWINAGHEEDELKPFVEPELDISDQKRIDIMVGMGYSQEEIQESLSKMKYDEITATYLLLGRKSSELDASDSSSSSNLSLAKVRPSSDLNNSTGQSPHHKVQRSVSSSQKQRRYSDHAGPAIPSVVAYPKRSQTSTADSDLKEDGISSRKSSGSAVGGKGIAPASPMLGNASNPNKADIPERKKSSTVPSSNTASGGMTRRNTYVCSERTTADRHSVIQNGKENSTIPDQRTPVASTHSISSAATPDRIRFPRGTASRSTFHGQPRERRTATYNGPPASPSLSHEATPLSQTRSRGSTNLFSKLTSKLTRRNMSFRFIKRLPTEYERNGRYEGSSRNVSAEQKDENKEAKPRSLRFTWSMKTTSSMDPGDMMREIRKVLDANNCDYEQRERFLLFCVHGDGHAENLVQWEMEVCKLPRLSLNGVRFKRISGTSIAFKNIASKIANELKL
Chain of Mitogen-activated protein kinase 9 (P45984 whole entry, the tested form may be a part): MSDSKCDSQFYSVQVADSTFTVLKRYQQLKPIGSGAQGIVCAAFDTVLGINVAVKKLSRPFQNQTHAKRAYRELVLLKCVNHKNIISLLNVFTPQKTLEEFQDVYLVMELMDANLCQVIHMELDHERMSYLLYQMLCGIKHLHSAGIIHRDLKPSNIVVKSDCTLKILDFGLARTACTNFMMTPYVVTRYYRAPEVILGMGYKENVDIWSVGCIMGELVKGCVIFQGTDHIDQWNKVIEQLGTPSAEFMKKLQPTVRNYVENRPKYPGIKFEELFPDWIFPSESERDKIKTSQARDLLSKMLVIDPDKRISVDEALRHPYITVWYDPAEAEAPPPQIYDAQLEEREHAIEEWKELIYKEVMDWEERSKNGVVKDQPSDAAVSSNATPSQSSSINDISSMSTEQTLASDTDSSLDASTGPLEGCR
Chain of eIF-2-alpha kinase GCN2 (Homo sapiens) (Q9P2K8 whole entry, the tested form may be a part): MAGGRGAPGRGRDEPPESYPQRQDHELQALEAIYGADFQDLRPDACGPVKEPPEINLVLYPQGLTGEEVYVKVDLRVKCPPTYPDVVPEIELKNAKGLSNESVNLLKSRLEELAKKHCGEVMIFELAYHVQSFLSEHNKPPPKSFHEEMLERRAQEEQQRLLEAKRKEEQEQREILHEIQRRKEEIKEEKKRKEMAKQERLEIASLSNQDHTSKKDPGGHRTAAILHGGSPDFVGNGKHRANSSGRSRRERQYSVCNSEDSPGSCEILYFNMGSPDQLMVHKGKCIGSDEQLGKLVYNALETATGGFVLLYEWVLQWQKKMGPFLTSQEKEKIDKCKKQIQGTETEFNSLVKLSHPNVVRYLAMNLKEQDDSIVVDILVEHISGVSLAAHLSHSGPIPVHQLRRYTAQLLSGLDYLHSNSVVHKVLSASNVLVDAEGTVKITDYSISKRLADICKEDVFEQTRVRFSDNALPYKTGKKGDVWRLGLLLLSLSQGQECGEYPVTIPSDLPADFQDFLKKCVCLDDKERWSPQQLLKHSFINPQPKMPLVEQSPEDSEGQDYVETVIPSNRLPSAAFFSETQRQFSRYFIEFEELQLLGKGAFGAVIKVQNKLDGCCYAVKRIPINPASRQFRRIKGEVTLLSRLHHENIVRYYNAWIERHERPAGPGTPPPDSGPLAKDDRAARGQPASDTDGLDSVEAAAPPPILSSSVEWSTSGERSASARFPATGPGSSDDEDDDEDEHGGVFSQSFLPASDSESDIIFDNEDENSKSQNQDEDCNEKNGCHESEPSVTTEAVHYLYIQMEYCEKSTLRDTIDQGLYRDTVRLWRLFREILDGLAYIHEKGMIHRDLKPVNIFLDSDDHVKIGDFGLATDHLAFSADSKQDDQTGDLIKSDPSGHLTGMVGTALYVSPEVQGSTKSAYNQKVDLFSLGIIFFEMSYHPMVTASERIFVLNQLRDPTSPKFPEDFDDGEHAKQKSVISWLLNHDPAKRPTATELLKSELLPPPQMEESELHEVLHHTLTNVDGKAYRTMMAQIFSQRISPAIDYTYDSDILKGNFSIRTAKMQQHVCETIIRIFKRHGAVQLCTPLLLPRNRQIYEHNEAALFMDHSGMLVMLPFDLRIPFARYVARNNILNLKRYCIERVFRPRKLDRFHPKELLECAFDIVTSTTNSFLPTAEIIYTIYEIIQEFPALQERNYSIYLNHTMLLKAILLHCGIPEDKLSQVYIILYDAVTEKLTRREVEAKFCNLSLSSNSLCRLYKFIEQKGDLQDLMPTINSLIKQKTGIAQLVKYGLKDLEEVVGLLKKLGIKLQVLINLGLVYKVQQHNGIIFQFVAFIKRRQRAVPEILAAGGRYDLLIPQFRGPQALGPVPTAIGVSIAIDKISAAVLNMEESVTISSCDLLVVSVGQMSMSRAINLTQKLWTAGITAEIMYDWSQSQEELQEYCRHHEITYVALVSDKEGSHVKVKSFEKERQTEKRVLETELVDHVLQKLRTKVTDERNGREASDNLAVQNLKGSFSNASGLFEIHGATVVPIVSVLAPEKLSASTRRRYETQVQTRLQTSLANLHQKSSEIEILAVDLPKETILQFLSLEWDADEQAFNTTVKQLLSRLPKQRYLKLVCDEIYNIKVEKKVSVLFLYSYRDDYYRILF

Take `CCN1CCN(Cc2ccc(NC(=O)c3ccc(C)c(/C=C/c4cnc5[nH]ccc5c4OC)c3)cc2C(F)(F)F)CC1`: the inhibition was 16.8% in assay [1]; 83.3% in assay [3]; 13.3% in assay [4]; 66.6% in assay [5]; 55.5% in assay [6]. In addition, in assay [2], the IC50 is above 10 µM.

Take `CCN1CCN(Cc2ccc(NC(=O)c3ccc(C)c(Oc4ccnc5[nH]ccc45)c3)cc2C(F)(F)F)CC1`: the inhibition in assay [1] is 8.5%; in assay [3], 44.3%; in assay [4], 4.9%; in assay [5], 18.9%; in assay [6], -2.2%. For the same molecule, in assay [2], the IC50 was above 10 µM.

Values taken from ChEMBL document CHEMBL5696442, “Discovery of type II inhibitors of TGFβ-activated kinase 1 (TAK1) and mitogen-activated protein kinase kinase kinase kinase 2 (MAP4K2)” (J Med Chem, 2015).
